Results taken from article PMC8102310 (Cancer discovery, 2021).
Like-named read-outs stand apart in the source and are kept apart here.

Experiments:
[1] = tested on: JQ1 resistant 22Rv1 cells; experiment: Cell proliferation in JQ1 resistant cells; assay type: cell-based; conditions: for resistance, resistant vs parental: JQ1 resistant 22Rv1 cells
Method in brief: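 For resistance, 22Rv1 cells were cultured for 6 months in escalating BET inhibitor (30 nM up to 500 nM) or in 0.1% DMSO vehicle. Dose was raised only when morphology, viability and growth were good and after at least two passages at the prior dose. Parental (vehicle-cultured) and resistant cells were then compared for proliferation IC50.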

[2] = tested on: androgen-dependent and castration resistant prostate cancer cell lines; conditions: ref [35], [54]; cited from earlier work
BRD4 bromodomain = BRD4 bromodomain (Homo sapiens, UniProt O60885); assay type: cell-based
BRD2, 3, 4, 9 and WDR9 = experiment: Bromoscan assay of 32 bromodomains; conditions: at 1 μM; minimal binding
97 kinases = experiment: Screen of 97 kinases; assay type: biochemical; conditions: at 10 μM
[3] = tested on: 44 receptors, enzymes and ion channels; experiment: Safety screen of 44 receptors, enzymes and ion channels; assay type: biochemical; conditions: at 10 μM
VCaP = experiment: Cell proliferation; assay type: cell-based; conditions: Homo sapiens, read-out: growth inhibition IC50
22Rv1 = experiment: Cell proliferation; assay type: cell-based
LNCaP95 = experiment: Cell proliferation; assay type: cell-based; conditions: LNCaP-95, read-out: growth inhibition IC50
[4] = tested on: AR negative, hormone independent, cell lines; experiment: Cell proliferation; assay type: cell-based; conditions: read-out: growth inhibition IC50
22Rv1 cells [5] = experiment: AR and C-MYC signaling; assay type: cell-based
LNCaP95 cells = experiment: AR and C-MYC signaling; assay type: cell-based
22Rv1 cells [6] = experiment: Chromatin immunoprecipitation of CBP, p300 and AR-FL at AR binding sites; assay type: cell-based; conditions: 500nM, 10nM dihydrotestosterone
C4–2 cells = experiment: as above; assay type: cell-based; conditions: 500nM, 10nM dihydrotestosterone
22Rv1 mouse xenografts = experiment: 22Rv1 mouse xenograft; assay type: in vivo
CP50c PDX = experiment: CP50c patient-derived xenograft; assay type: in vivo, mouse
Method in brief: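 CP50c PDX was passaged twice in castrated mice, then fragments were grafted subcutaneously into castrated male NSG mice. Oral gavage dosing began at about 300–400 mm³, once daily, with 5% DMSO:95% methylcellulose (0.5% w/v) as vehicle or formulation. Volumes were taken every 2–3 days and grouped by 5-day intervals, n=6 per group. Growth was normalized to start, and time to 300% of starting volume served as the surrogate survival endpoint.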

LNCaP-Bic mouse = LNCaP-Bic mouse xenograft; assay type: in vivo
patients with mCRPC = experiment: First in human phase I trial; assay type: in vivo

Which “resistance, resistant vs parental” value [1] does the source give for I-BET151 here?
The value was greater than 100 fold.

For `CC1=NN(c2ccc(C(=O)O)cc2)C(=O)/C1=C\c1ccc(-c2cc(C)c(C)cc2[N+](=O)[O-])o1` [C646], which cell death [2] is on record?
Its cell death is “induce cell death”.

With `Cc1sc2c(c1C)C(c1ccc(Cl)cc1)=N[C@@H](CC(=O)Nc1ccc(O)cc1)c1nnc(C)n1-2` [OTX-015] as the molecule, how does the “resistance, resistant vs parental” value [1] read?
The value was greater than 100 fold.

What does the source list for `CO[C@H]1CC[C@H](n2c([C@@H]3CCCC(=O)N3c3ccc(F)c(F)c3)nc3cc(-c4c(C)noc4C)ccc32)CC1` [CCS1477]?
IC50 (BRD4 bromodomain): 1060 nM; binding, % of control (BRD2, 3, 4, 9 and WDR9): 14–33 % of control; biochemical inhibitory activity (97 kinases): no biochemical inhibitory activity; biochemical inhibitory activity in safety screen [3]: no biochemical inhibitory activity; IC50 (VCaP): < 100 nM; IC50 (22Rv1; Homo sapiens, 22Rv1, read-out: growth inhibition IC50, 22Rv1): < 100 nM; IC50 (22Rv1; read-out: growth inhibition IC50, 22Rv1): 96 nM; IC50 (LNCaP95): < 100 nM; IC50 [4]: > 1000 nM; sensitivity of JQ1 resistant 22Rv1 cells to treatment ([1]; compared with parental): more sensitive; C-MYC protein expression (22Rv1 cells [5]; 22Rv1): reduced; expression of AR regulated genes (KLK2, KLK3 and TMPRSS2) (22Rv1 cells [5]; 48-hours): reduced; expression of AR regulated genes (KLK2, KLK3 and TMPRSS2) (LNCaP95 cells; 48-hours): reduced; C-MYC protein expression (LNCaP95 cells; LNCaP95): reduced; recruitment of CBP, p300 and AR-FL to AR binding sites (22Rv1 cells [6]): reduced the recruitment of CBP, p300 and AR-FL; recruitment of CBP, p300 and AR-FL to AR binding sites (C4–2 cells): reduced the recruitment of CBP, p300 and AR-FL; most effective tolerated dose (22Rv1 mouse xenografts; 22Rv1 xenograft): 20 mg/kg; concentration of CCS1477 in plasma and tumor (22Rv1 mouse xenografts; 24-hours after the last dose): undetectable; AR-FL, AR-V7 and C-MYC protein expression in tumors (22Rv1 mouse xenografts; after 7-days of treatment, all doses tested): reduced; plasma KLK3 concentrations (22Rv1 mouse xenografts; all doses): decrease; levels of CCS1477 in plasma or tumor (22Rv1 mouse xenografts; day 52): no detectable levels; tolerability (22Rv1 mouse xenografts; mouse, in vivo): well tolerated with no change in body weight or condition of the animals; tumor growth (22Rv1 mouse xenografts; oral, 10mg/kg QD, 20 mg/kg QD, 30 mg/kg QOD, vs vehicle): significantly (p=<0.001) impacted tumor growth; tumor growth inhibition after treatment stopped at 28-days (22Rv1 mouse xenografts; treatment stopped after 28-days): sustained until day 52; median time to 300% growth (CP50c PDX; 20 mg/kg once-daily, vehicle 38): 56 days; survival (time to 300% growth) (CP50c PDX; oral 20 mg/kg QD vs vehicle): significantly (p=<0.001) prolonged survival; tumor growth (CP50c PDX; oral 20 mg/kg QD vs vehicle): significantly (p=0.02) reduced tumor growth; tumor growth compared to enzalutamide (LNCaP-Bic mouse): significantly (p=<0.001) reduced tumor growth; plasma KLK3 (patients with mCRPC; Patient 1, 50 mg BD 3-days-on-and-4 days-off): initial fall in plasma KLK3 which then stabilized; biopsy protein expression post-dose vs pre-dose (IHC) (patients with mCRPC; Patient 1, 50 mg BD, 4-hours post dose): reduction in AR-V7 and C-MYC protein expression; biopsy protein expression post-dose vs pre-dose (IHC) (patients with mCRPC; Patient 2, 25 mg BD, 3-hours post dose): reduction in C-MYC and Ki67 protein expression

Which results are given for `Cc1sc2c(c1C)C(c1ccc(Cl)cc1)=N[C@@H](CC(=O)OC(C)(C)C)c1nnc(C)n1-2` [JQ1]?
IC50 (22Rv1; read-out: IC50 in parental 22Rv1 cells, parental cells, vehicle cultured): 60 nM; resistance, resistant vs parental [1]: > 100 fold; IC50 ([1]; read-out: IC50 in JQ1 resistant 22Rv1 cells, resistant cells): 7300 nM

For `CNC(=O)Nc1ccc2c(c1)CC[C@@]21OC(=O)N(CC(=O)N(Cc2ccc(F)cc2)[C@@H](C)C(F)(F)F)C1=O` [A-485], which cell death [2] is on record?
The cell death was “induce cell death”.
